Results from ChEMBL document CHEMBL5247578, “Effective synthesis of benzimidazoles-imidazo[1,2-a]pyrazine conjugates: A comparative study of mono-and bis-benzimidazoles for antitumor activity” (Eur J Med Chem, 2019).

Legend:
RXF 393 = experiment: Antiproliferative activity against human RXF 393 cells assessed as cell growth inhibition at 10 uM incubated for 48 hrs by sulforhodamine B assay relative to control; type: functional
Summary of the method: (§1)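 NCI-60 single-dose screen at 10^-5 M. Cells grown in RPMI 1640 with 5% FBS and 2 mM L-glutamine, plated at 5,000–40,000 cells/well, and preincubated 24 h. Drug (DMSO stock) added and incubated 48 h at 37 °C, 5% CO2. Adherent cells fixed with cold TCA, stained with 0.4% SRB in 1% acetic acid, dye solubilized in 10 mM trizma base, A515 read. Percent growth taken against time-zero and untreated control.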

T47D = experiment: Antiproliferative activity against human T47D cells assessed as cell growth inhibition at 10 uM incubated for 48 hrs by sulforhodamine B assay relative to control; type: functional; summary of the method: as §1
SK-MEL-2 = experiment: Antiproliferative activity against human SK-MEL-2 cells assessed as cell growth inhibition at 10 uM incubated for 48 hrs by sulforhodamine B assay relative to control; type: functional; summary of the method: as §1
U-251 = experiment: Antiproliferative activity against human U-251 cells assessed as cell growth inhibition at 10 uM incubated for 48 hrs by sulforhodamine B assay relative to control; type: functional; summary of the method: as §1
MDA-MB-231 = experiment: Antiproliferative activity against human MDA-MB-231 cells assessed as cell growth inhibition at 10 uM incubated for 48 hrs by sulforhodamine B assay relative to control; type: functional; summary of the method: as §1
A549 = experiment: Antiproliferative activity against human A549 cells assessed as cell growth inhibition at 10 uM incubated for 48 hrs by sulforhodamine B assay relative to control; type: functional
Summary of the method: (§2)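 Single-dose NCI-60 prescreen at 10^-5 M. Cells in RPMI 1640 with 5% FBS and 2 mM L-glutamine, seeded 5,000–40,000 cells/well with 24 h preincubation, then drug exposure for 48 h at 37 °C under 5% CO2. Growth read by SRB staining of TCA-fixed cells at 515 nm against time-zero and untreated controls. Negative growth values denote cell kill.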

HL-60 = experiment: Antiproliferative activity against human HL-60 cells assessed as cell growth inhibition at 10 uM incubated for 48 hrs by sulforhodamine B assay relative to control; type: functional
Summary of the method: (§3)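 NCI-60 one-dose prescreen at 10^-5 M. Cells grown in RPMI 1640 with 5% FBS and 2 mM glutamine, preincubated 24 h, then exposed 48 h at 37 °C. Adherent lines TCA-fixed, SRB-stained, A515 read. Growth percent relative to time-zero and control; negative values mean cell kill.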

NCI-H23 = experiment: Antiproliferative activity against human NCI-H23 cells assessed as cell growth inhibition at 10 uM incubated for 48 hrs by sulforhodamine B assay relative to control; type: functional; summary of the method: as §1
RPMI-8226 = experiment: Antiproliferative activity against human RPMI-8226 cells assessed as cell growth inhibition at 10 uM incubated for 48 hrs by sulforhodamine B assay relative to control; type: functional; summary of the method: as §1
Hs-578T = experiment: Antiproliferative activity against human Hs-578T cells assessed as cell growth inhibition at 10 uM incubated for 48 hrs by sulforhodamine B assay relative to control; type: functional; summary of the method: as §1
[1] = n-Octanol/phosphate buffer partition coefficient, logP of the compound at pH 7.4 incubated for 85 mins by shake-flask method; type: physicochemical
Summary of the method: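 Octanol–water partition by shake-flask: n-octanol with 0.15 M phosphate buffer pH 7.4 at 10:1 volumes. Buffer-phase absorbance read before mixing, then shaken 50 min and centrifuged at 2500 rpm for 35 min. Buffer absorbance read again; P = (Ai−Af)/Af × Vw/Vo.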

SR = experiment: Antiproliferative activity against human SR cells assessed as cell growth inhibition at 10 uM incubated for 48 hrs by sulforhodamine B assay relative to control; type: functional; summary of the method: as §1
NCI-H522 = experiment: Antiproliferative activity against human NCI-H522 cells assessed as cell growth inhibition at 10 uM incubated for 48 hrs by sulforhodamine B assay relative to control; type: functional; summary of the method: as §1
ACHN = experiment: Antiproliferative activity against human ACHN cells assessed as cell growth inhibition at 10 uM incubated for 48 hrs by sulforhodamine B assay relative to control; type: functional; summary of the method: as §2
SF-539 = experiment: Antiproliferative activity against human SF-539 cells assessed as cell growth inhibition at 10 uM incubated for 48 hrs by sulforhodamine B assay relative to control; type: functional; summary of the method: as §1
MDA-MB-468 = experiment: Antiproliferative activity against human MDA-MB-468 cells assessed as cell growth inhibition at 10 uM incubated for 48 hrs by sulforhodamine B assay relative to control; type: functional; summary of the method: as §1
SNB-19 = experiment: Antiproliferative activity against human SNB-19 cells assessed as cell growth inhibition at 10 uM incubated for 48 hrs by sulforhodamine B assay relative to control; type: functional; summary of the method: as §1
HCT-15 = experiment: Antiproliferative activity against human HCT-15 cells assessed as cell growth inhibition at 10 uM incubated for 48 hrs by sulforhodamine B assay relative to control; type: functional; summary of the method: as §3
HCC 2998 = experiment: Antiproliferative activity against human HCC 2998 cells assessed as cell growth inhibition at 10 uM incubated for 48 hrs by sulforhodamine B assay relative to control; type: functional; summary of the method: as §3
786-0 = experiment: Antiproliferative activity against human 786-0 cells assessed as cell growth inhibition at 10 uM incubated for 48 hrs by sulforhodamine B assay relative to control; type: functional; summary of the method: as §2
SK-MEL-5 = experiment: Antiproliferative activity against human SK-MEL-5 cells assessed as cell growth inhibition at 10 uM incubated for 48 hrs by sulforhodamine B assay relative to control; type: functional; summary of the method: as §1
A498 = experiment: Antiproliferative activity against human A498 cells assessed as cell growth inhibition at 10 uM incubated for 48 hrs by sulforhodamine B assay relative to control; type: functional; summary of the method: as §2
K562 = experiment: Antiproliferative activity against human K562 cells assessed as cell growth inhibition at 10 uM incubated for 48 hrs by sulforhodamine B assay relative to control; type: functional; summary of the method: as §1
KM12 = experiment: Antiproliferative activity against human KM12 cells assessed as cell growth inhibition at 10 uM incubated for 48 hrs by sulforhodamine B assay relative to control; type: functional; summary of the method: as §1
DU-145 = experiment: Antiproliferative activity against human DU-145 cells assessed as cell growth inhibition at 10 uM incubated for 48 hrs by sulforhodamine B assay relative to control; type: functional; summary of the method: as §3
HCT-116 = experiment: Antiproliferative activity against human HCT-116 cells assessed as cell growth inhibition at 10 uM incubated for 48 hrs by sulforhodamine B assay relative to control; type: functional; summary of the method: as §3
NCI-H226 = experiment: Antiproliferative activity against human NCI-H226 cells assessed as cell growth inhibition at 10 uM incubated for 48 hrs by sulforhodamine B assay relative to control; type: functional; summary of the method: as §1
PC-3 = experiment: Antiproliferative activity against human PC-3 cells assessed as cell growth inhibition at 10 uM incubated for 48 hrs by sulforhodamine B assay relative to control; type: functional; summary of the method: as §1
UO-31 = experiment: Antiproliferative activity against human UO-31 cells assessed as cell growth inhibition at 10 uM incubated for 48 hrs by sulforhodamine B assay relative to control; type: functional; summary of the method: as §1
IGROV-1 = experiment: Antiproliferative activity against human IGROV-1 cells assessed as cell growth inhibition at 10 uM incubated for 48 hrs by sulforhodamine B assay relative to control; type: functional; summary of the method: as §1
LOX IMVI = experiment: Antiproliferative activity against human LOX IMVI cells assessed as cell growth inhibition at 10 uM incubated for 48 hrs by sulforhodamine B assay relative to control; type: functional; summary of the method: as §1
MOLT-4 = experiment: Antiproliferative activity against human MOLT-4 cells assessed as cell growth inhibition at 10 uM incubated for 48 hrs by sulforhodamine B assay relative to control; type: functional; summary of the method: as §1
TK-10 = experiment: Antiproliferative activity against human TK-10 cells assessed as cell growth inhibition at 10 uM incubated for 48 hrs by sulforhodamine B assay relative to control; type: functional; summary of the method: as §1
OVCAR-8 = experiment: Antiproliferative activity against human OVCAR-8 cells assessed as cell growth inhibition at 10 uM incubated for 48 hrs by sulforhodamine B assay relative to control; type: functional; summary of the method: as §1
HT-29 = experiment: Antiproliferative activity against human HT-29 cells assessed as cell growth inhibition at 10 uM incubated for 48 hrs by sulforhodamine B assay relative to control; type: functional; summary of the method: as §1
HOP-92 = experiment: Antiproliferative activity against human HOP-92 cells assessed as cell growth inhibition at 10 uM incubated for 48 hrs by sulforhodamine B assay relative to control; type: functional; summary of the method: as §3
CCRF-CEM = experiment: Antiproliferative activity against human CCRF-CEM cells assessed as cell growth inhibition at 10 uM incubated for 48 hrs by sulforhodamine B assay relative to control; type: functional; summary of the method: as §2
UACC-62 = experiment: Antiproliferative activity against human UACC-62 cells assessed as cell growth inhibition at 10 uM incubated for 48 hrs by sulforhodamine B assay relative to control; type: functional; summary of the method: as §1

Question: Which inhibition at 10 µM (RXF 393) does the source give for `c1cn2cc(-c3ccsc3)nc(-c3ccc4ncn(C5CCCCC5)c4c3)c2n1` here?
Answer: 8.63%

Question: What about the inhibition at 10 µM (T47D) of the same molecule?
Answer: 63.7%

Question: And the inhibition at 10 µM (SK-MEL-2)?
Answer: 3.68%

Question: What about the inhibition at 10 µM (U-251) of the same molecule?
Answer: 6.09%

Question: And the inhibition at 10 µM (MDA-MB-231)?
Answer: 1.35%

Question: And the inhibition at 10 µM (A549)?
Answer: 3.97%

Question: And the inhibition at 10 µM (HL-60)?
Answer: 18.4%

Question: What about the inhibition at 10 µM (NCI-H23) of the same molecule?
Answer: 10%

Question: What about the inhibition at 10 µM (RPMI-8226) of the same molecule?
Answer: 37.9%

Question: What about the inhibition at 10 µM (Hs-578T) of the same molecule?
Answer: 5.56%

Question: And the logD at 1.417 h [1]?
Answer: 1.81

Question: What about the inhibition at 10 µM (SR) of the same molecule?
Answer: 14.3%

Question: What about the inhibition at 10 µM (NCI-H522) of the same molecule?
Answer: 10.2%

Question: And the inhibition at 10 µM (ACHN)?
Answer: 5.76%

Question: And the inhibition at 10 µM (SF-539)?
Answer: 6.29%

Question: What about the inhibition at 10 µM (MDA-MB-468) of the same molecule?
Answer: 21.8%

Question: And the inhibition at 10 µM (SNB-19)?
Answer: 0.39%

Question: And the inhibition at 10 µM (HCT-15)?
Answer: 1.37%

Question: What about the inhibition at 10 µM (HCC 2998) of the same molecule?
Answer: 2.18%

Question: What about the inhibition at 10 µM (786-0) of the same molecule?
Answer: 6.35%

Question: What about the inhibition at 10 µM (SK-MEL-5) of the same molecule?
Answer: 25%

Question: And the inhibition at 10 µM (A498)?
Answer: 20.1%

Question: What about the inhibition at 10 µM (K562) of the same molecule?
Answer: 22%

Question: And the inhibition at 10 µM (KM12)?
Answer: 15.4%

Question: And the inhibition at 10 µM (DU-145)?
Answer: 1.36%

Question: And the inhibition at 10 µM (HCT-116)?
Answer: 13.3%

Question: And the inhibition at 10 µM (NCI-H226)?
Answer: 6.34%

Question: What about the inhibition at 10 µM (PC-3) of the same molecule?
Answer: 19.9%

Question: What about the inhibition at 10 µM (UO-31) of the same molecule?
Answer: 23.1%

Question: What about the inhibition at 10 µM (IGROV-1) of the same molecule?
Answer: 1.51%

Question: What about the inhibition at 10 µM (LOX IMVI) of the same molecule?
Answer: 4.9%

Question: And the inhibition at 10 µM (MOLT-4)?
Answer: 30%

Question: And the inhibition at 10 µM (TK-10)?
Answer: 3.37%

Question: What about the inhibition at 10 µM (OVCAR-8) of the same molecule?
Answer: 12.1%

Question: What about the inhibition at 10 µM (HT-29) of the same molecule?
Answer: 5.68%

Question: And the inhibition at 10 µM (HOP-92)?
Answer: 27.8%

Question: And the inhibition at 10 µM (CCRF-CEM)?
Answer: 29.2%

Question: What about the inhibition at 10 µM (UACC-62) of the same molecule?
Answer: 18.4%
